Results on one compound are retold here after ChEMBL document CHEMBL2010740, “Synthesis and evaluation of 2-amido-3-carboxamide thiophene CB₂ receptor agonists for pain management” (Bioorg Med Chem Lett, 2012).

The target of data set [1] is T1, Cannabinoid receptor 2 (Rattus norvegicus, UniProt Q9QZN9).
T1 sequence (Q9QZN9 whole entry): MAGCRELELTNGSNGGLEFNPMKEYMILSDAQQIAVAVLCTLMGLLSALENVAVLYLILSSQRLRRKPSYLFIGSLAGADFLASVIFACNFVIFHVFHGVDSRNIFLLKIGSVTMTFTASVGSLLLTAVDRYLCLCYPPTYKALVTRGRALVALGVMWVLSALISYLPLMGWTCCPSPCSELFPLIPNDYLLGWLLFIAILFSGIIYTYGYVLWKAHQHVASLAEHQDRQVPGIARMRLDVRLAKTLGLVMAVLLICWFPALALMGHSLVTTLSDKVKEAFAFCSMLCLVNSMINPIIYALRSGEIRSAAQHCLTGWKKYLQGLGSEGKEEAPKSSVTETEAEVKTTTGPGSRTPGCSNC
The experiment in a line: Agonist activity at rat recombinant CB2 receptor expressed in HEK293 cells co-expressing chimeric Gaq/o protein by FLIPR assay by FLIPR assay. The class given is functional, cell-based. A digest of the protocol:
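FLIPR functional assay in HEK 293 cells stably co-expressing chimeric Gαq/o protein and the CB receptor. Net peak evoked response was compared with the peak response to CP-55,940.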

A short description of data set [2]: Plasma protein binding in rat. It is filed as ADME, cell-free. The conditions noted are these: read-out: PPB (converted).
Data set [3] can be described thus: Metabolic stability in rat microsomes assessed as compound remaining after 30 mins. It is filed as ADME, Microsome. The conditions noted are these: read-out: Stability. The essentials: (§1)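 Metabolic stability: compound incubated with human or rat liver microsomes. Percent parent remaining was measured after 30 min.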
Data set [4] is described as follows: Metabolic stability in human microsomes assessed as compound remaining after 30 mins. The conditions noted are these: read-out: Stability. It is filed as ADME, Microsome. The essentials: as §1
The nature of data set [5]: Volume of distribution during terminal phase in rat at 3 umol/kg, iv. It is filed as ADME, organism-based. The conditions noted are these: in vivo, read-out: Vbeta.
Data set [6] in a line: Plasma clearance in rat at 3 umol/kg, iv. The class given is ADME, organism-based.
Data set [7] is described as follows: Half life in rat at 3 umol/kg, iv. It is filed as ADME, organism-based. The conditions noted are these: in vivo.
Data set [8] in a line: Tmax in rat at 10 umol/kg, ip. The class given is ADME, organism-based. The settings on record: in vivo.
Data set [9] is described as follows: Oral bioavailability in rat at 10 umol/kg, ip. It is filed as ADME, organism-based. The settings on record: in vivo, intraperitoneal.
Data set [10] is described as follows: Half life in rat at 10 umol/kg, po. The conditions noted are these: in vivo. It is filed as ADME, organism-based.
Data set [11] has as its system Rattus norvegicus. The experiment in a line: Analgesic activity in rat chronic constriction injury model of neuropathic pain assessed as reduction in mechanical allodynia at 30 umol/kg, ip administered 2 weeks post-surgery measured after 30 mins. Also noted: scale not given: the % may be the effect or the level left. It is filed as functional.
For data set [12], the system named is Rattus norvegicus. Description: Analgesic activity in rat incision model of post-operative pain assessed as reduction in paw withdrawal latency at 3 umol/kg, ip administered 90 mins post-surgical incision measured after 30 mins. The class given is functional. Set-up: scale not given: the % may be the effect or the level left.
The test system of data set [13] is Rattus norvegicus. The experiment in a line: Analgesic activity in rat complete Freund's adjuvant model of chronic inflammatory pain assessed as latency in paw withdrawal at 30 umol/kg, po administered 48 hrs after CFA-challenge measured after 60 mins. It is filed as functional.
Data set [14] has as its system Rattus norvegicus. The experiment in a line: Analgesic activity in rat complete Freund's adjuvant model of chronic inflammatory pain assessed as reduction in thermal hyperalgesia at 10 umol/kg, ip administered 48 hrs after CFA-challenge measured after 60 mins. The class given is functional. Set-up: scale not given: the % may be the effect or the level left.
Data set [15] concerns Rattus norvegicus. The experiment in a line: Analgesic activity in rat complete Freund's adjuvant model of chronic inflammatory pain assessed as reduction in thermal hyperalgesia at 10 umol/kg, ip. The class given is functional. Also noted: scale not given: the % may be the effect or the level left. A digest of the protocol: (§2)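 Rat CFA inflammatory pain model. Read-out was thermal hyperalgesia in the CFA-injected right paw, with the left paw as control. Test compound and the CB₂ antagonist SR-144528 (10 µmol/kg ip) were given alone and combined, with vehicle controls.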

The test system of data set [16] is Rattus norvegicus. The experiment in a line: Analgesic activity in rat complete Freund's adjuvant model of chronic inflammatory pain assessed as reduction in thermal hyperalgesia at 10 umol/kg, ip co-administered with CB2 antagonist SR144528. It is filed as functional. Set-up: scale not given: the % may be the effect or the level left. The essentials:
as §2

In data set [17] the test system is Rattus norvegicus. Description: Neurotoxicity in rat assessed as decrease in spontaneous locomotory activity at 30 umol/kg, ip after 30 mins. It is filed as toxicity, organism-based. Also noted: scale not given: the % may be the effect or the level left. The conditions noted are these: in vivo, 0.5 h. A digest of the protocol: (§3)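 Spontaneous horizontal locomotor activity in rats. Compound was given intraperitoneally 30 min before testing.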

Data set [18] relates to Rattus norvegicus. The experiment in a line: Neurotoxicity in ip dosed rat assessed as decrease in spontaneous locomotory activity after 30 mins. The settings on record: in vivo, 0.5 h. The class given is toxicity, organism-based. The essentials:
as §3

For the compound `CCCNC(=O)c1c(NC(=O)C23CC4CC(CC2C4)C3)sc2c1CCOC2`, the IC50 in data set [1] was 1550 nM. Also, the fraction unbound in data set [2] is 0.03. Further, the results for the remaining at 0.5 h in data set [3] and in data set [4] were 5% and 9%, respectively. In addition, the Vd in data set [5] is 8.7 L/kg. In data set [6], this compound showed a clearance of 63.3 mL/min/kg. Moreover, the half-life in data set [7] was 1.5 h; in data set [10] it was 1.6 h. Besides, in data set [8], the Tmax was 0.6 h. This compound registered a bioavailability in data set [9] of 96%. Besides, the Activity in data set [11] was found to be 74%; in [12], 21%; in [13], 24%; in data set [14], 74%; in data set [15], 91%; in data set [16], 24%. The Activity in data set [17] was 50%; in data set [18] it was “Dose-dependent effect”.
